G6PDH CS = L. mesenteroides G6PDH inhibitors, counter-screen for G6PDH-coupled screening assays, biochemical, Leuconostoc mesenteroides enzyme; actives 0.12% (n = 200,000); inhibition, % at 5 µM; glucose-6-phosphate dehydrogenase [Leuconostoc mesenteroides]; AID 1020, 2008; Purified L. mesenteroides G6PDH, diaphorase/resazurin coupled fluorescence, 45 min; in the data active = inhibition above about 50%
PfG6PD inh = PfG6PD enzyme inhibitors, primary screen, biochemical, fluorescence intensity, uHTS; glucose-6-phosphate dehydrogenase-6-phosphogluconolactonase (Plasmodium falciparum 3D7); PfGluPho enzyme, NADPH resazurin-diaphorase fluorescence; inhibition, % at 20 µM; actives 0.78% (n = 350,000); AID 504690, 2011;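 active = inhibition reaching at least a set limit at 20 µM in the primary screen, cut at about 59% in these data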
Tb hexokinase = Trypanosoma brucei hexokinase 1 inhibitors, primary screen, biochemical, G6PDH-coupled NADH absorbance, MLSCN library. recombinant TbHK1, G6PDH-coupled NADH A340. inhibition, % at 10 µM. actives 0.11% (n = 220,000);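 active = inhibition of 50% or more in the single-dose primary screen; inactive = inhibition below 50%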
HKDC1 inhibitor = HKDC1 hexokinase inhibitors, primary screen, biochemical, fluorescence, uHTS | recombinant HKDC1, G6PDH/diaphorase resazurin coupled fluorescence | inhibition, % at 20 µM | actives 0.16% (n = 340,000) | AID 493160, 2011;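 active = inhibition above about 35% when tested at 20 µM, limit read from the data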
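Test system: Recombinant HKDC1 (HK5) hexokinase enzyme, produced in-house | Input: HKDC1 at 5 µg/mL | Buffer or medium: Tris pH 8.0 buffer with MgCl2, Tween-20, BSA, BME | Schedule: 90 min reaction incubation at room temperature, dark | Technique: Resazurin-to-resorufin fluorescence via G6PDH and diaphorase coupling, 525/613 nm | Controls: DMSO wells with and without enzyme mix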
Diaph inh CS = diaphorase inhibitors and chemical oxidizers, primary screen, counter-screen for diaphorase-coupled primary assays, biochemical, uHTS, resorufin fluorescence | diaphorase resazurin-to-resorufin fluorescence, NADH, 16 min; bacterial (C. kluyveri) enzyme, not human | actives 0.69% (n = 190,000) | inhibition, % at 20 µM;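 active = primary screen inhibition at 20 µM above a set limit, cut at about 50% in these data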
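Assay system: diaphorase enzyme from Clostridium kluyveri; Input: enzyme working solution with 0.14 U/mL diaphorase; Timing: 16 min at room temperature; Technique: resorufin fluorescence, excitation 544 nm, emission 590 nm; Benchmarks: positive control minus NADH, DMSO neutral control.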
PfGluPho conf = PfG6PD inhibitors, hit retest, confirmation, biochemical, fluorescence intensity, single concentration. inhibition, % at 20 µM. actives 34% (n = 2,400). AID 504753, 2011. shares compounds with PfG6PD inh. recombinant PfGluPho, NADPH-diaphorase-resazurin fluorescence;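 active = inhibition of at least 50% at 20 µM in any single replicate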
Diaph ctr 10uM = diaphorase inhibitors and chemical oxidizers, confirmation, counter-screen for P. falciparum G6PD inhibitor project, biochemical, fluorescence intensity, 10 µM NADPH | shares compounds with PfG6PD inh | diaphorase-coupled resazurin reduction, NADPH 10 uM | inhibition, % at 20 µM | actives 39% (n = 820);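 active = average inhibition reaching 50% or more with the compound at 20 µM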;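 note: resorufin red fluorescence formed as diaphorase reduces resazurin using NADPH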
Diaphorase 30uM = diaphorase inhibitors and chemical oxidizers, confirmation, counter-screen for P. falciparum G6PD inhibitor project, biochemical, fluorescence intensity, 30 µM NADPH; shares compounds with PfG6PD inh; Diaphorase/resazurin coupled assay, resorufin fluorescence; inhibition, % at 20 µM; actives 29% (n = 820);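 active = inhibition averaging 50% or more, tested at 20 µM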
Hits are given with their value; n = inactive; x = no result given. Sampled rows, rich in hits. Any-hit rate of the full collection: about 1.3%.

SMILES	G6PDH CS	PfG6PD inh	Tb hexokinase	HKDC1 inhibitor	Diaph inh CS	PfGluPho conf	others
O=C(Nc1sc2c(c1C(=O)O)CCCCC2)c1ccccc1	n	80	n	n	n	n
CNCc1ccccc1Sc1cccc(O)c1	n	n	n	n	n	x
O=C(CSc1ncn(-c2ccccc2)n1)N1CCc2ccccc21	n	60.4	n	n	n	n
CC(=O)NCCOc1nc(N(C)C)nc(N(C)C)n1	n	n	n	n	n	x
Cc1ccc(CNc2ccc(O)cc2)cc1	n	86	n	n	53	64	Diaph ctr 10uM=n;Diaphorase 30uM=n
O=C(c1ccccc1)C(c1ccccc1)c1ccccc1	x	n	x	n	x	x
Cc1ccc(S(=O)(=O)N(C)Cc2ccc(C(=O)N/N=C/c3ccc(OC(F)F)cc3)cc2)cc1	n	n	n	n	n	x
Cc1ccc(NC(=O)COC(=O)c2nn(C)cc2Cl)cc1	x	n	x	n	x	x
COCCSc1ccccc1C(=O)N1CCc2ccccc21	x	n	x	n	x	x
CCOc1ccccc1C(=O)Nc1cc(Cl)ccc1O	n	67	n	n	n	n
Cc1ccc(Nc2cc(C)nc(-c3ccccc3)n2)cc1	x	65.4	x	n	x	n
CC(C)n1c(=S)[nH]c2c1c(=O)[nH]c(=O)n2C	n	67	n	n	n	n
C/C(=N\Nc1nc2ccc(Cl)cc2o1)c1ccccc1	x	n	n	n	x	x
CN(C)C(=O)c1ccc(NC(=O)COc2cccc(Oc3ccccc3)c2)cc1	x	n	x	n	x	x
CC(S(=O)(=O)c1ccccc1)S(=O)(=O)c1ccccc1	x	n	x	x	x	x
O=S(=O)(Nc1c(O)ccc2ccccc12)c1cccc2ccccc12	x	84.3	x	n	x	n
COc1cc(OC)c2c(=O)cc(-c3cccnc3)oc2c1	x	n	n	n	x	x
O=C(CCCN1C(=O)/C(=C/c2ccco2)SC1=S)Nc1ccccc1C(=O)O	x	n	n	n	x	x
O=C(Nc1sc2c(c1C(=O)O)CCC2)c1ccccc1	n	62	n	n	n	n
COc1cc(O)c(NC(C)=O)c2nonc12	n	64	n	n	63	n
CC1CCCC(C)N1C(=O)CSc1nc(N)cc(N)n1 (centres undefined)	x	n	x	n	x	x
C/C(=N\Nc1ncc(Br)cn1)c1cccc([N+](=O)[O-])c1	x	n	x	n	x	x
Cc1cc(C)c2c(N)c(C(=O)N3CCCCCC3)sc2n1	n	70	n	n	n	n
CN(C)C(=S)Nn1c(-c2ccccc2)nc2ccccc2c1=O	n	n	n	n	n	x
O=C(Nc1sc2c(c1C(=O)O)CCC2)c1ccc(F)cc1	n	91	n	n	n	54	Diaph ctr 10uM=n;Diaphorase 30uM=n
Nc1nonc1-n1nnc(C(=O)N/N=C/c2cccc(Cl)c2)c1-c1ccc2c(c1)OCO2	x	119.1	x	n	x	98.7	Diaph ctr 10uM=86.9;Diaphorase 30uM=66.5
O=C(Nc1ccc(N2CCN(C(=O)c3ccco3)CC2)c(Cl)c1)c1cc2ccccc2o1	n	90	n	n	n	43	Diaph ctr 10uM=n;Diaphorase 30uM=n
O=C(CSc1nnnn1C1CCCCC1)NNC(=O)c1ccco1	n	n	n	n	n	x
Cc1nnc(N/N=C/c2ccccc2O)n1N	n	n	n	n	n	x
Cc1cc(O)c(C(C)C)cc1N=Cc1ccccc1[N+](=O)[O-]	x	100.9	x	n	x	65.1	Diaph ctr 10uM=n;Diaphorase 30uM=n
